In one series the target is Aβ42 (Homo sapiens, UniProt P05067). In words: Thioflavin-T fluorescence assay, inhibition of Aβ42 aggregation. Type of series: biochemical. The following applies: 24 h, read-out: % inhibition of Aβ42 aggregation (ThT fluorescence), test peptide 10 μM (1:5), Aβ42 2 μM, co-incubated 24 h at 37 °C, λex 440 nm, λem 485 nm, mean of triplicate.
A further series addresses preformed Aβ42 fibrils (Homo sapiens, UniProt P05067). As to the kind of experiment: Thioflavin-T assay, deformation of preformed Aβ42 fibrils. Type of series: biochemical. Conditions: 24 h, Aβ42 2 μM pre-aggregated 24 h.
The next series has as its system PC-12 cells. In words: Cytotoxicity studies, MTT assay. Type of series: cell-based, rat. The following applies: highest tested concentration 20 μM, 6 h, MTT OD570, triplicate. In a few lines: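 PC-12 cells were exposed to the test peptide alone at the stated dose for 6 h, with no Aβ added, and viability was read by MTT assay. Untreated cells were set as 100% (positive control). Samples were run in triplicate in three individual experiments and the readings were averaged (<5% variation).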
On the technique in general: Tetrazolium assays rely on reduction of a dye to a coloured formazan, in cell work by metabolically active cells.

Where a SMILES comes first, the peptide text is derived from it. [ ]: non-standard residue; d: D form. Nva = CCC[C@H](N)C(=O)O; Aib = CC(C)(N)C(=O)O

Aβ42, sequence (P05067 672-713): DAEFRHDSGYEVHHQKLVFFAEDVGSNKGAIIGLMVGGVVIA
preformed Aβ42 fibrils, sequence (P05067 672-713): as above

Broadly, the inhibition is the relative decrease from the control value, in per cent. In the case of `CC[C@H](C)[C@H](NC(=O)[C@@H](NC(=O)[C@@H](N)Cc1ccccc1)C(C)C)C(=O)N[C@@H](C)C(N)=O` [12b, Phe-Val-Ile-Ala-NH2] (H-FVIA-NH2), the inhibition at 10 µM on Aβ42 is 77.6%.

`CCC[C@H](N)C(=O)N[C@H](C(=O)N[C@H](C(=O)N[C@@H](C)C(N)=O)[C@@H](C)CC)C(C)C` [12e, Nva-Val-Ile-Ala-NH2] (H-[Nva]VIA-NH2): the inhibition at 10 µM on Aβ42 was determined as 70.3%. Turning to `CC[C@@H](C)[C@@H](NC(=O)[C@@H](N)C(C)C)C(=O)N[C@H](C(=O)N[C@@H](C)C(N)=O)[C@@H](C)CC` [13b, Val-D-Ile-Ile-Ala-NH2] (H-V[dI]IA-NH2), the inhibition at 10 µM on Aβ42 was determined as 49.4%. Turning to `CC(C)C[C@H](NC(=O)[C@@H](NC(=O)[C@@H](N)C(C)C)C(C)C)C(=O)N[C@@H](C)C(N)=O` [14b, Val-Val-Leu-Ala-NH2] (H-VVLA-NH2), at Aβ42, the inhibition at 10 µM was 0%. Consider `CC[C@H](C)[C@H](NC(=O)C(C)(C)NC(=O)[C@@H](N)C(C)C)C(=O)N[C@@H](C)C(N)=O` [13d, Val-Aib-Ile-Ala-NH2] (H-V[Aib]IA-NH2), for which the inhibition at 10 µM at Aβ42 stood at 45.3%. On to `CC[C@H](C)[C@H](NC(=O)[C@@H](NC(=O)[C@@H](N)C(C)C)C(C)C)C(=O)N[C@H](C(N)=O)C(C)C` [15d, Val-Val-Ile-Val-NH2] (H-VVIV-NH2), for which the inhibition at 10 µM on Aβ42 amounted to 11%. `CC[C@H](C)[C@H](NC(=O)[C@@H](NC(=O)[C@H]1CCCN1)C(C)C)C(=O)N[C@@H](C)C(N)=O` [12d, D -Pro-Val-Ile-Ala-NH2] (H-[dP]VIA-NH2): at Aβ42, the inhibition at 10 µM turned out to be 39.8%.

With `CC[C@H](C)[C@H](NC(=O)[C@@H](NC(=O)[C@H](N)C(C)C)C(C)C)C(=O)N[C@@H](C)C(N)=O` [12a, D -Val-Val-Ile-Ala-NH2] (H-[dV]VIA-NH2), the inhibition at 10 µM at Aβ42 is 82.1%. On to `CC[C@H](C)[C@H](NC(=O)[C@@H](NC(=O)[C@@H](N)C(C)C)C(C)C)C(=O)N[C@@H](CC(C)C)C(N)=O` [15e, Val-Val-Ile-Leu-NH2] (H-VVIL-NH2), for which the inhibition at 10 µM at Aβ42 amounted to 31.2%. On the same count and under the same terms, the value for `CC[C@H](C)[C@H](NC(=O)[C@H](NC(=O)[C@@H](N)C(C)C)C(C)C)C(=O)N[C@@H](C)C(N)=O` [13a, Val-D-Val-Ile-Ala-NH2] (H-V[dV]IA-NH2) was 15.7%; that for `CC[C@H](C)[C@H](NC(=O)[C@@H](NC(=O)[C@@H](N)C(C)C)C(C)C)C(=O)N[C@H](C)C(N)=O` [15a, Val-Val-Ile-D-Ala-NH2] (H-VVI[dA]-NH2) was 23.2%; that for `CC[C@H](C)[C@H](NC(=O)[C@@H]1CCCN1C(=O)[C@@H]1CCCN1)C(=O)N[C@@H](C)C(N)=O` [16a, Pro-Pro-Ile-Ala-NH2] (H-PPIA-NH2) was 14.2%. The same measure, in the same setting: under `CC[C@H](C)[C@H](NC(=O)[C@@H](NC(=O)[C@@H](N)C(C)C)C(C)C)C(=O)NC(C)(C)C(N)=O` [15b, Val-Val-Ile-Aib-NH2] (H-VVI[Aib]-NH2) stands 35.1%; under `CC[C@@H](C)[C@@H](NC(=O)[C@@H](NC(=O)[C@@H](N)C(C)C)C(C)C)C(=O)N[C@@H](C)C(N)=O` [14a, Val-Val-D-Ile-Ala-NH2] (H-VV[dI]A-NH2), 21.8%. As to `CC[C@H](C)[C@H](NC(=O)[C@@H](NC(=O)[C@H](N)Cc1ccccc1)C(C)C)C(=O)N[C@@H](C)C(N)=O` [12c, D-Phe-Val-Ile-Ala-NH2] (H-[dF]VIA-NH2), the “% Deformation of preformed Aβ42 fibrils” value is on record as 33.7% on preformed Aβ42 fibrils (test peptide 0.5 μM (1:0.1)), 34.9% at preformed Aβ42 fibrils (test peptide 1 μM (1:0.5)) and 57.5% at preformed Aβ42 fibrils (test peptide 2 μM (1:1)). The “cytotoxicity, % viable PC-12 cells” value in the series with PC-12 cells is “negligible cytotoxicity”.
